In PMC4291750 (Journal of the American Chemical Society, 2014):

How the values were obtained:
[1] = test system: IFN-γ-primed U937 cells with PSMA-coated beads; test: ROS production; assay type: cell-based
Outline: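 U937 cells primed 72 h with IFN-γ (final 2 ng/mL, daily medium change). 3×10^5 cells/mL in phenol-free RPMI/10% low-IgG FBS mixed with test compound, with or without 10^5 PSMA-coated beads/mL. 2.5 mM lucigenin solution added (stock). Plate spun 200 rcf 2 min. Chemiluminescence read every 2 min for 60–90 min; peak luminescence taken. Mean of ≥duplicates ±SD.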

[2] = test system: PSMA-coated beads phagocytosed by IFN-γ-primed U937 cells; test: Bead phagocytosis assay; assay type: cell-based
Outline: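 Effectors were U937 cells primed 72 h with IFN-γ (final 2 ng/mL, medium changed daily) and stained with DiD (final 1.9 μM, 30 min, 37 °C). Targets were 6 μm fluorescent streptavidin beads loaded with avi-tagged PSMA. 4×10^4 beads and 10^5 effectors (E:T 2.5:1) in phenol-free RPMI/10% low-IgG FBS, ±test compound ±competitor (PSMA ligand or anti-FcγRI antibody). Spun 200 rcf 2 min, 37 °C 1 h, stopped on ice, flow cytometry. % targets phagocytosed minus no-compound background; mean of ≥duplicates ±SD.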

[3] = test system: PSMA-expressing RM1.PGLS cells phagocytosed by IFN-γ-primed U937 cells; test: Cell phagocytosis assay; assay type: cell-based, murine
Outline: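 RM1.PGLS targets were stained adherent with DiO (final 1.9 μM), detached with 0.5 mM EDTA/EGTA and checked by trypan blue. 1.25×10^4 targets and 10^5 IFN-γ-primed, DiD-stained U937 (E:T 8:1; range 2:1–20:1 also tested) in Assay Media, ±test compound ±inhibitors. Spun 200 rcf 2 min, 1 h at 37 °C, then flow cytometry. % targets phagocytosed minus background. Imaging-cytometry counterpart: formaldehyde-fixed, CD14/CD11b-APC plus Hoechst, events scored as cup or engulfment. Dunnett ANOVA versus no compound.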

[4] = test system: isogenic PSMA-negative RM1 tumor line; test: Cell phagocytosis assay, PSMA-negative control; assay type: cell-based, murine; conditions: U937 effector cells
RM1-hPSMA cells = test: Compound cytotoxicity assay; assay type: cell-based, murine; conditions: cell index over 24 hours, vs 1% DMSO
Outline: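 12 500 RM1-hPSMA cells per well were plated 36 h beforehand in DMEM (4.5 g/L glucose, 10% FBS, pen/strep, 2 mM glutamine, 1 mM pyruvate). Impedance cell index was recorded at 37 °C, 5% CO2, with cell-free medium as background. At time 0 medium was replaced with test compound at various concentrations, 1% DMSO vehicle or 3% Triton. Readings every 2 min for 3 h, then every 10 min for 21 h.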

Compound	ROS production in the absence of target beads ([1]; no PSMA-labeled beads)	superoxide burst response ([1]; with PSMA-coated beads, lucigenin chemiluminescence)	phagocytosis of PSMA-coated beads, comparison between SyAMs ([2]; primed U937 effector cells)	phagocytosis of PSMA-expressing RM1.PGLS cells ([3]; U937 effector cells)	phagocytosis of PSMA-negative RM1 cells [4]	cytotoxicity in the absence of effector cells (RM1-hPSMA cells)	effect of competitor on SyAM-P3-induced bead phagocytosis ([2]; 50 nM SyAM-P3)	effect of competitor on SyAM-P1-induced bead phagocytosis ([2]; SyAM-P1-induced effector responses)	effect of competitor on SyAM-P3-induced cell phagocytosis ([3]; RM1.PGLS targets)
CC(=O)N[C@H](C(=O)N[C@@H](CC(N)=O)C(=O)N[C@@H](CO)C(=O)N[C@H]1CSSC[C@@H](C(=O)NCC(=O)N[C@@H](CC(=O)O)C(=O)N[C@@H](CC(=O)O)C(=O)N[C@@H](CCCCNC(=O)CCCC(=O)NCCOCCOCCOCC(=O)NCCCC[C@H](NC(=O)COCCOCCOCCNC(=O)CCCC(=O)NCCCC[C@H](NC(=O)[C@H](CC(=O)O)NC(=O)[C@H](CC(=O)O)NC(=O)CNC(=O)[C@@H]2CSSC[C@H](NC(=O)[C@H](CO)NC(=O)[C@H](CC(N)=O)NC(=O)[C@@H](NC(C)=O)C(C)C)C(=O)N[C@@H](CC(C)C)C(=O)N[C@@H](CC(C)C)C(=O)N[C@@H](CC(C)C)C(=O)N3CCC[C@H]3C(=O)N[C@@H](CC(N)=O)C(=O)N[C@@H](CC(C)C)C(=O)N[C@@H](CC(C)C)C(=O)NCC(=O)N2)C(=O)N[C@@H](CCCCNC(=O)CCCC[C@@H]2SC[C@@H]3NC(=O)N[C@@H]32)C(N)=O)C(=O)NCc2cn(-c3cc(C(=O)NCCCCCC(=O)NCCCCCC(=O)NCCCCCC(=O)NCCCCCC(=O)NCCCCCC(=O)NCCCCCC(=O)NCc4cn(CCCC[C@H](NC(=O)N[C@@H](CCC(=O)O)C(=O)O)C(=O)O)nn4)cc(C(=O)NCCCCCC(=O)NCCCCCC(=O)NCCCCCC(=O)NCCCCCC(=O)NCCCCCC(=O)NCCCCCC(=O)NCc4cn(CCCC[C@H](NC(=O)N[C@@H](CCC(=O)O)C(=O)O)C(=O)O)nn4)c3)nn2)C(=O)N[C@@H](CCCCNC(=O)CCCC[C@@H]2SC[C@@H]3NC(=O)N[C@@H]32)C(N)=O)NC(=O)CNC(=O)[C@H](CC(C)C)NC(=O)[C@H](CC(C)C)NC(=O)[C@H](CC(N)=O)NC(=O)[C@@H]2CCCN2C(=O)[C@H](CC(C)C)NC(=O)[C@H](CC(C)C)NC(=O)[C@H](CC(C)C)NC1=O)C(C)C [SyAM-P3]	required the presence of PSMA-labeled beads	both more potent and more efficacious than earlier-generation molecules	both more potent and more efficacious than earlier-generation molecules	significant levels of target cell phagocytosis	only minimal levels of phagocytosis	non-cytotoxic	–	–	–
O=C(O)CCC(CP(=O)(O)O)C(=O)O (stereo not drawn) [2-PMPA]	–	–	–	–	–	–	suppressed in a concentration-dependent manner	abrogated	suppressed
